An excerpt weighted towards active compounds, which were near 2.7% of everything screened.
E-selectin induc = E-selectin induction on HUVECs; P16581; HUVEC E-selectin immunofluorescence imaging; normalized: neutral wells 0, TNF-alpha wells 100; activation, % at 7.58 µM; actives 0.37% (n = 260,000); AID 686992;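 active = mean E-selectin-positive cell signal at least 10% of the positive control, reached in at least 60% of replicates, without over 20% cell loss; inconclusive = no rule given, readout overlaps actives, possibly toxicity-flagged; inactive = the rest, including those meeting only one limit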
Target sequence (P16581 whole entry, looked up): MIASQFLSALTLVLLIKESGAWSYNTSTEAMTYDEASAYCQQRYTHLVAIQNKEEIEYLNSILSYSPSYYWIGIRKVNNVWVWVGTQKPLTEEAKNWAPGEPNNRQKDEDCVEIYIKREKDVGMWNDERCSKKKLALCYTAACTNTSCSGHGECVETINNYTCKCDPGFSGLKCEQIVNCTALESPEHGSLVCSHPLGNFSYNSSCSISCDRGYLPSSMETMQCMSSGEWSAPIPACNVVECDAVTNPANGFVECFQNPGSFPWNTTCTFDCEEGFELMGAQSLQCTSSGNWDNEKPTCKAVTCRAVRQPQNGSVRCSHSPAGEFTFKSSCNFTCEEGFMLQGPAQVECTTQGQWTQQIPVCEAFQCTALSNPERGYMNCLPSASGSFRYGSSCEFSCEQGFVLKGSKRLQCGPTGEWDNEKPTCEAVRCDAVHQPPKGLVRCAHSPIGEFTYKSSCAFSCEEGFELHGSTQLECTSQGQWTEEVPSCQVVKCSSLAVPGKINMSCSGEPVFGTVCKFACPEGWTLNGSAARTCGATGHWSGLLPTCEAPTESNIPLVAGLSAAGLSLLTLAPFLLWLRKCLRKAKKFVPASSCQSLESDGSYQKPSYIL
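Read-out: % PE-positive cells | Test system: HUVEC | Doses: One compound dose added by pin transfer | Buffer or medium: EGM-2 over gelatin coat | Signal: Immunofluorescence imaging | Benchmarks: TNF-alpha, DMSO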
FGF22 binding = shifts melting point of recombinant human FGF22. activity (Tm shift, normalised), % at 9.99 µM. actives 1.5% (n = 340,000). Q9HCT0. recombinant FGF22 thermal shift, SYPRO orange fluorescence; percent of sucrose octasulfate shift, DMSO zero;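 active = mean Tm shift, scaled 0 neutral to 100 positive control, at about 1.3% or above, every replicate too, limit read from the data; inconclusive = no clear call, values can overlap the other calls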
CFTR F508del cor = correctors of CFTR F508del function in bronchial epithelial cells | actives 0.36% (n = 350,000) | AID 720511 | activity (quench increase), % at 7.58 µM | CFBE cells, YFP halide quenching; stimulated with forskolin plus potentiator P3; % fluorescence drop versus neutral controls;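 active = mean added fluorescence quench of at least 8% versus neutral control, with both replicates also reaching 8%; inconclusive = only one of the mean or replicate conditions met; inactive = mean below 8% and not both replicates reaching 8%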;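 also: cells transiently co-express mutant CFTR-F508del with the halide-sensitive YFP; corrector assay measuring rescue of mutant channel to the surface after 24 h compound exposure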
S100A4 MyoIIA = inhibitors of human S100A4 binding to myosin IIA peptide; S100A4/TAMRA-MyoIIA peptide fluorescence polarization; inhibition, % at 10.7 µM; actives 0.14% (n = 360,000);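 active = mean inhibition of at least 70% across replicates, with every replicate also reaching that level; inconclusive = mean inhibition reaches 70% but some replicates fall short; inactive = mean inhibition below 70%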
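Test system: S100A4 monomer protein; Medium: HEPES pH 7.2 with CaCl2, KCl, NaCl, DTT, Triton; Probe or stimulus: TAMRA-labelled myosin IIA heavy-chain peptide probe, 5 nM; Doses: one dose per compound; Times: polarization read 5 min after assay mix addition, stable 5–60 min; Benchmarks: neutral control DMSO, positive control TFP.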
Env fusion inh = inhibitors of HIV Env-mediated cell fusion; HeLa-JRFL Env/CEM21 cell fusion, luciferase; inhibition, % at 12.3 µM; actives 1.1% (n = 360,000); AID 651610;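 active = mean replicate inhibition score of at least 50 and every replicate individually at or above 50; inconclusive = only one of the two criteria met; inactive = mean below 50 and not all replicates reaching 50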;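 also: 0% = plate neutral controls and 100% = maraviroc near 300 nM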
The depositor's hits bear a star; ? = inconclusive; · = no result given; [ ] = another dose, or the depositor's remark.

SMILES	E-selectin induc	FGF22 binding	CFTR F508del cor	S100A4 MyoIIA	Env fusion inh
Cc1ccc(S(=O)(=O)Nc2ccc3c(c2)C(=O)N([C@H](C)CO)C[C@@H](C)[C@@H](CN(C)Cc2ccc(-c4ccccc4)cc2)O3)cc1	-12	-1	-1	3	60*[16.7 µM]
Cn1c(=O)[nH]c(=O)c2c1nc(N1CCNCC1)n2Cc1cccc2ccccc12	·	·	·	·	58*
CC1(C)c2ccccc2N2CC(=O)N(CC(N)=O)C21C (configuration not stated)	·	·	·	118*	·
O=c1c2cc(Cl)ccc2nc(-c2ccccc2)n1O	·	46*	·	-4	8
CCOC(=O)C1=C(C)N(C[C@@H]2CC[C@@H](Cc3ccc(-c4ccccc4)cc3)O2)C(=O)NC1c1ccc(C(F)(F)F)cc1 (some centres not stated)	-2	0	-1	-2	67*
CC(C)NC(=O)N(C)C[C@H]1Oc2ccc(NC(=O)CCN3CCOCC3)cc2CC(=O)N([C@@H](C)CO)C[C@@H]1C	0	0	-1	10	·
CO[C@@H]1CC[C@@H]2CCN(C)C(=O)C[C@@H](c3ccccc3)CN(C)C(=O)c3cccc(C#N)c3OC[C@H]1O2	0	0	·	-2	13[16.7 µM]
Cc1ccc(S(=O)(=O)N2C[C@H]3[C@H]4C(=O)N(C5CCCCC5)C(=O)[C@H]4CC(=O)[C@H]3[C@@H]2c2ccccc2F)cc1	?	0	3	0	65*
COc1ccc(NC(=O)N(C)C[C@@H]2Oc3c(NC(=O)c4nc5ccccc5s4)cccc3C(=O)N([C@H](C)CO)C[C@@H]2C)cc1	0	0	-3	3	-20[16.7 µM]
N#C/C(=C\c1ccc(OCc2ccc(C(=O)O)cc2)cc1)C(=O)N1CCOCC1	0	0	-3	5	65*
COc1ccc(OCCN2CCN(S(=O)(=O)c3ccccc3C#N)CC2)cc1	·	0	1	-2	-9
CN(CC(=O)Nc1ccc(F)cc1)C(=O)c1cccc(S(=O)(=O)N2CCN(c3ccc(F)cc3)CC2)c1	0	0	1	1	55*
CC(C)NC(=O)N(C)C[C@@H]1Oc2ncc(-c3cncnc3)cc2C(=O)N([C@H](C)CO)C[C@@H]1C	0	0	-1	12	-8[16.7 µM]
CC=Cc1ccc2n(c1=O)C[C@H]1[C@H](CO)[C@@H](C(=O)NCCCN(C)C)[C@@H]2N1C(=O)c1ccccc1F (mixture of isomers)	0	0	·	-4	10[16.7 µM]
COc1cc2c(cc1OC)C(c1ccc3c(c1)OCO3)CC(=O)N2 (configuration not stated)	·	0	-1	0	·
COc1ccc(-c2cc(C)no2)cc1S(=O)(=O)NCC(C)c1ccccc1 (configuration not stated)	·	0	-1	-30	56*
CC(C)[C@@H]1CC[C@@H](C)C[C@H]1OC(=O)C[n+]1cc(-c2ccc(Cl)cc2)n2c1CCCCC2	0	0	-4	2	83*
CCCC#Cc1ccc2c(c1)O[C@H](CN(C)Cc1ccc3c(c1)OCO3)[C@@H](C)CN([C@H](C)CO)S2(=O)=O	0	0	-5	3	18[16.7 µM]
Cc1ccc(S(=O)(=O)N(C)C[C@@H]2Oc3ccc(N(C)C)cc3C(=O)N([C@H](C)CO)C[C@H]2C)cc1	36*	0	0	3	·
CCC(C)NC(=O)C(Cc1ccccc1)n1cccc1 (configuration not stated)	1	0	3	-1	-27
C[C@H](CO)N1C[C@H](C)[C@H](CN(C)S(=O)(=O)c2cn(C)cn2)Oc2ccc(NC(=O)CCCCCC(=O)Nc3ccccc3N)cc2C1=O	-3	0	0	0	·
CCOc1ccc(NC(=O)c2ccccc2NC(=O)CNC2CCCC(C)C2C)cc1 (configuration not stated)	0	0	11*	2	·
COC(=O)[C@@]12CCCCN1[C@H](c1ccc(-c3ccc(Cl)c(Cl)c3)cc1)[C@H]1C(=O)N(C)C(=O)[C@H]12	0	1	3	-9	17
COc1ccc(NC(=O)Nc2ccc3c(c2)C(=O)N([C@H](C)CO)C[C@H](C)[C@@H](CN(C)C(=O)C2CCCCC2)OCCCC[C@H](C)O3)cc1	0	0	2	-71	-5[16.7 µM]
CCc1cccc(C)c1NC(=O)CN(C)Cc1cccc(F)c1	-1	0	-3	4	-11
SMILES	E-selectin induc	FGF22 binding	CFTR F508del cor	S100A4 MyoIIA	Env fusion inh
O=C(Nc1ccc(Cl)c(C(F)(F)F)c1)[C@@H]1CC=C[C@@H]2CCN(Cc3ccccc3)C(=O)[C@@H]21	-1	0	1	-3	64*
C[C@@H]1CN([C@H](C)CO)S(=O)(=O)c2ccc(-c3ccc(C(=O)N(C)C)cc3)cc2O[C@H]1CN(C)C(=O)C1CC1	1	·	1	·	-7[16.7 µM]
C[C@H](CO)N1C[C@H](C)[C@@H](CN(C)Cc2ccccc2)Oc2cc(C3=CCCC3)ccc2S1(=O)=O	1	0	-2	-13	55*[16.7 µM]
CCCn1c(SCCN2CCOCC2)nc2c1c(=O)n(C)c(=O)n2C	0	0	-2	-4	13
C[C@@H]1CCCCO[C@@H](CN(C)CC2CCCCC2)[C@H](C)CN([C@H](C)CO)C(=O)c2cc(NC(=O)NC3CCCCC3)ccc2O1	0	0	5	·	70*[16.7 µM]
Cc1c(C(=O)Nc2ccncc2)sc2nc(-c3ccccc3)cn12	-1	0	-1	-2	44
NC1(C(=O)O)CC1	1	0	17*	3	-12
O=C(c1ccncc1)N1N=C(C2CC2)CC1(O)C(F)(F)F (configuration not stated)	0	0	1	0	21
O=C(O)C1(C(=O)O)CCCC1	0	0	1	2	33
C[C@H](CO)N1C[C@H](C)[C@@H](CN(C)C(=O)C2CC2)OCc2ccccc2-c2c(n(C)c3ccccc23)C1=O	-1	0	0	-1	13[16.7 µM]
CCCCCC(O)(c1ccc(OCC)cc1)C(CN1CCOCC1)c1ccccc1 (configuration not stated)	1	0	-1	20	59*
CCOc1cc(N2CCOCC2)c(OCC)cc1NC(=O)c1ccc(OC(C)C)cc1	8	43*	5	-4	9
Cc1ccc(S(=O)(=O)N2CCOCC2)cc1NC(=O)CSc1ccccn1	2	0	-1	1	0
COc1ccc(S(=O)(=O)Nc2ccc3c(c2)CC(=O)N([C@@H](C)CO)C[C@@H](C)[C@@H](CN(C)C(=O)NC2CCCCC2)O3)cc1	74*	0	0	12	-5[16.7 µM]
O=C(O)c1ccc(Cn2c(SCc3cc(=O)n4cc(Br)ccc4n3)nc3ccsc3c2=O)cc1	4	43*	1	2	21
CCC(=O)N1CC2(CCN(Cc3ccncc3)CC2)c2c(n(C)c3cc(OC)ccc23)[C@@H]1CO	0	0	-2	·	·
COc1ccc2c3c(n(C)c2c1)[C@@H](CO)N(Cc1ccccc1OC)CC31CN(C(=O)C2CC2)C1	0	·	-4	·	·
COc1ccc(-c2nc(NC(C)=O)sc2-c2ccc(OC)cc2)cc1	0	43*	-2	-5	15
CN1C[C@H](O)COC[C@@H]2O[C@@H](CC(=O)NC3CCC3)CC[C@H]21	0	0	-2	-2	13[16.7 µM]
COc1cccc(NC2c3ccccc3C(=O)N2Cc2ccccc2Cl)c1 (configuration not stated)	0	0	1	-5	36

Bioassay records (PubChem BioAssay)
